The nature of experiment [1]: Antitumor activity against mouse Ridgeway osteogenic sarcoma cells allografted in mouse at 1 to 2 mg/kg/day, ip. It counts as functional. As to conditions: route intraperitoneal. The method in brief: (§1)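 Sulfate salts given ip on days 1-9 against ROS and GLS in mice; tumor growth scored as percent inhibition versus controls (+++ = 75-100%, ++ = 50-75%, ± = under 25%).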

A short description of experiment [2]: Antitumor activity against mouse Gardner lymphosarcoma cell allografted in mouse at 1.0 to 2.0 mg/kg/day, ip. The class given is functional. As to conditions: route intraperitoneal. The method in brief: as §1
For experiment [3], the system named is P388. Put plainly: Antitumor activity against mouse P388 cells allografted in mouse assessed as survival at 4 mg/kg/day after 1 day. The class given is functional, organism-based. Summed up: (§2)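 P388 ascites implanted ip in mice; sulfate salts dosed either daily or as a single dose on day 1, 10 animals per group. Survivors per total were recorded, median life span was calculated using all deaths and survivors, and percent increase of life span was reported.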

The subject of experiment [4] is P388. The experiment is described as follows: Antitumor activity against mouse P388 cells allografted in mouse assessed as survival at 1.8 mg/kg/day after 1 day. The class given is functional, organism-based. Summed up: as §2
Experiment [5] relates to Leukemia cell. The experiment is described as follows: Antitumor activity against human leukemia cells allografted in human assessed as remission of nonlymphocytic leukemia at 3 to 4 mg/m'2, iv once weekly dosed through push technique. It counts as functional, organism-based.
In another experiment the test system is Mus musculus. The experiment is described as follows: Antitumor activity against Gardner lymphosarcoma cell in po dosed mouse. It counts as functional, organism-based.
Experiment [6] relates to P388. Put plainly: Antitumor activity against mouse P388 cells allografted in mouse assessed as survival at 2.7 mg/kg/day after 1 day. It counts as functional, organism-based. The method in brief: as §2
A further experiment relates to sarcoma. The experiment is described as follows: Antitumor activity against mouse Ridgeway osteogenic sarcoma cell allografted in po dosed mouse. The class given is functional, organism-based.
Experiment [7] has as its system P388. Put plainly: Antitumor activity against mouse P388 cells allografted in mouse assessed as survival at 0.10 mg/kg/day administered from day 1 to day 9. It counts as functional, organism-based. Summed up: as §2
The subject of experiment [8] is Leukemia cell. Put plainly: Antitumor activity against human leukemia cells allografted in human assessed as remission of acute lymphocytic leukemia at 3 to 4 mg/m'2, iv once weekly dosed through push technique. It counts as functional, organism-based.

The source made the active and inactive calls. No cut-off for these calls is given here. A value given as a limit tells only on which side of the number the result lay.

As a reminder, the TGI is how far tumour growth fell short of that in controls.

For `CC[C@]1(O)C[C@@H]2C[C@H](c3cc4c(cc3OC)N(C)[C@H]3[C@@](O)(C(N)=O)[C@H](O)[C@]5(CC)C=CCN6CC[C@]43[C@@H]65)c3[nH]c4ccccc4c3CCN(C2)C1.O=S(=O)(O)O`, the TGI in [1] and in experiment [2] was <25% each time.
On to `CC[C@]1(O)C[C@@H]2CN(CCc3c([nH]c4ccccc34)[C@@](C(=O)OC)(c3cc4c(cc3OC)N(C)[C@H]3[C@@](O)(C(N)=O)[C@H](O)[C@]5(CC)C=CCN6CC[C@]43[C@@H]65)C2)C1`, for which the outcome in the experiment with P388 [3], with P388 [4], with Mus musculus, in the experiment with P388 [6], in the experiment with sarcoma and with P388 [7] was inactive. Further, the result in the experiment with Leukemia cell [5] and with Leukemia cell [8] was Active.
